Results on 53 compounds are retold here after ChEMBL document CHEMBL1122325, “2-[(Phenylthio)methyl]pyridine derivatives: new antiinflammatory agents” (1983).

Calls of active or inactive are those of the source. No cut-off for these calls is given here.

In experiment [1] the test system is Rattus norvegicus. Nature of the experiment: Percent inhibition of rat dermal RPAR following 350 umol/kg p.o. administration. The experiment is classed as functional. The conditions noted are these: po. The procedure, abridged: (§1)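 Male Sprague-Dawley rats (140-160 g, n=6/group), fasted 18 h, given iv BSA 0.15% w/v with 0.4% Evans Blue in saline, then test agent orally in 0.2% methylcellulose about 1 h later (three dose levels, vehicle controls). Anti-BSA rabbit γ-globulin injected intradermally 30 min post-dose; lesions excised at 4 h, dye-outlined diameters measured, percent inhibition of lesion area versus control; 40% inhibition dose by least-squares regression.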

The test system of experiment [2] is Rattus norvegicus. Nature of the experiment: Inhibition of dermal RPAR in rats following p.o. administration; Not significant. The experiment is classed as functional. The procedure, abridged: as §1
Experiment [3] has as its system Rattus norvegicus. In words: Inhibition of dermal RPAR in rats following p.o. administration. The experiment is classed as functional. The method, boiled down: as §1
For experiment [4], the species on record is Rattus norvegicus. In words: Reduction in leukocyte numbers in rat pleural RPAR exudate. The experiment is classed as functional. The procedure, abridged: (§2)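 Fasted male Sprague-Dawley rats (160-200 g, 8-10/group) received BSA 3 mg/kg iv, then 1 h later intrapleural rabbit anti-BSA γ-globulin (0.2 mL); oral compound (four doses, 0.2% methylcellulose) or vehicle 30 min before. At 4 h, exudate volume and white cell count by phenol red dye dilution; percent inhibition versus control mean; ED50 by least-squares regression.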

For experiment [5], the species on record is Rattus norvegicus. Nature of the experiment: Reduction in exudate volume in rat pleural RPAR test. The experiment is classed as functional. The method, boiled down:
as §2

For experiment [6], the species on record is Rattus norvegicus. In words: animal or person. It counts as functional. The conditions noted are these: po.
The species named for experiment [7] is Rattus norvegicus. Nature of the experiment: Reduction in leukocyte numbers in rat pleural carrageenan test. It counts as functional. The procedure, abridged: (§3)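 Fasted male Sprague-Dawley rats (160-200 g, 8-10/group) dosed orally at four levels in 0.2% methylcellulose, or vehicle, 30 min before intrapleural carrageenin (125 μg in 0.2 mL saline); no iv BSA. Killed 4 h later; pleural exudate volume and white cells measured by phenol red dye dilution, inhibition calculated against vehicle controls.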

The species entered for experiment [8] is Rattus norvegicus. Nature of the experiment: Reduction in exudate volume in rat pleural carrageenan test. The experiment is classed as functional. The method, boiled down:
as §3

The species named for experiment [9] is Rattus norvegicus. Nature of the experiment: (§4) Reduction in leukocyte numbers in rat pleural RPAR exudate; Nonactive. The experiment is classed as functional, organism-based. The method, boiled down:
as §2

Experiment [10] is filed under the species Rattus norvegicus. The experiment is described as §4. The experiment is classed as functional, organism-based. The method, boiled down:
as §2
This is another data set of the same source.

The species entered for experiment [11] is Rattus norvegicus. Nature of the experiment: Reduction in exudate volume in rat pleural RPAR test; Nonactive. It counts as functional, organism-based. The procedure, abridged: as §2

For orientation: inhibition in vivo means the change of the read-out against control, counted positive when it falls. What is called Inhibition is the relative decrease from the control value, in per cent. A word on the ED50: it is the midpoint of the dose-response relation.

In turn, `COc1cccnc1CSc1ccc(Br)cc1` gave an inhibition in vivo at 350 µmol/kg in experiment [1] of 26%.
Consider `COc1ccc(SCc2ccccn2)cc1.Cl`, for which the Inhibition in [2] was found to be 23%.
For the compound `c1ccc(CSc2nc3ccccc3s2)nc1`, in experiment [2], the ED40 entry was “inactive”.
`Cl.[O-][n+]1ccccc1CSc1ccc(Br)cc1` showed an ED40 in experiment [3] of 148 µM/kg.
`Cl.Clc1ccc(SCc2ccccn2)cc1`: the ED50 came to 162 µmol/kg in experiment [4] and 154 µmol/kg in experiment [5]. Moreover, the ED40 in [3] was 186 µM/kg.
`Brc1ccc(SCC2CCCCN2)cc1` (stereo unspecified): the ED40 in experiment [3] was found to be 430 µM/kg.
With `Brc1ccc(SCc2cccc(CSc3ccc(Br)cc3)n2)cc1`, the ED40 entry in experiment [2] was “inactive”.
Regarding `Cl.Cl.c1ccc(CSc2ccncc2)nc1`, the ED40 in experiment [3] was determined as 149 µM/kg.
For the compound `c1ccc(CSc2nc3ccccc3o2)nc1`, the inhibition in vivo at 350 µmol/kg in experiment [6] stood at 26%.
`Cc1cccc(CSc2ccc(Br)cc2)n1` yielded an inhibition in vivo at 350 µmol/kg in experiment [6] of 28%.
`Oc1ccc(SCc2ccccn2)cc1`: the ED40 entry in experiment [2] is “inactive”.
On the same count and under the same terms, next, `Cc1ccc(CSc2ccc(Br)cc2)nc1`: “inactive”; `Brc1ccc(SCc2cc(-c3ccccc3)ccn2)cc1`: “inactive”.
Compound `Cl.O=[N+]([O-])c1ccc(SCc2ccccn2)cc1` showed an ED40 in [3] of 233 µM/kg.
Regarding `Clc1cccc(CSc2ccc(Br)cc2)n1`, in experiment [2], the ED40 entry was “inactive”.
In the case of `Oc1cccnc1CSc1ccc(Br)cc1`, the ED40 entry in experiment [2] is “inactive”.
`CC(C)(C)c1ccc(SCc2ccccn2)cc1` yielded an inhibition in vivo at 350 µmol/kg in experiment [6] of 34%.
On to `Brc1ccc(SCCc2ccccn2)cc1`, for which the ED40 result in experiment [2] was “inactive”.
Compound `Brc1ccc(Sc2ccccn2)cc1.Cl` had an ED40 in [3] of 369 µM/kg.
Compound `CC(=O)Nc1ccc(SCc2ccccn2)cc1` had an inhibition in vivo at 350 µmol/kg in [6] of 30%.
Take `Cl.Fc1ccc(SCc2ccccn2)cc1`: the ED50 came out at 129 µmol/kg in experiment [4] and 137 µmol/kg in [5]. Further, the ED40 in experiment [3] was determined as 159 µM/kg.
Take `Cc1cc(C(C)(C)C)ccc1SCc1ccccn1`: the inhibition in vivo at 350 µmol/kg in experiment [6] worked out at 30%.
`Cl.Clc1cccc(SCc2ccccn2)c1`: the ED40 in experiment [3] came to 223 µM/kg.
`c1ccc(CSC2CCCCC2)nc1` registered an inhibition in vivo at 350 µmol/kg in [6] of 21%.
`Brc1ccc(CSc2ccccn2)cc1` showed an inhibition in vivo at 350 µmol/kg in experiment [6] of 36%.
Regarding `Cl.c1ccc(CSc2ncccn2)nc1`, the ED40 in experiment [3] was 283 µM/kg.
`Cl.Oc1nc(SCc2ccccn2)nc2ccccc12` yielded an ED40 in [3] of 177 µM/kg.
Still for that read-out and setting: next, `Brc1ccccc1SCc1ccccn1.Cl`: 282 µM/kg.
In the case of `Brc1ccc(NCc2ccccn2)cc1`, the ED40 result in experiment [2] was “inactive”.
Turning to `Cl.c1ccc(SCc2ccccn2)cc1`, the ED50 in [4] was determined as 252 µmol/kg; in [5] it was 172 µmol/kg. This compound returned an ED40 in [3] of 101 µM/kg.
For `Cl.O=S(=O)(Cc1ccccn1)c1ccc(Br)cc1`, the ED40 in experiment [3] came to 192 µM/kg.
In turn, `c1ccc(CCc2ccccn2)cc1` yielded an inhibition in vivo at 350 µmol/kg in experiment [6] of 36%.
With `C[C@]12CCC(=O)C=C1CC[C@@H]1[C@@H]2[C@@H](O)C[C@@]2(C)[C@H]1CC[C@]2(O)C(=O)CO` [HYDROCORTISONE], the 50% effective dose (ED50) in [7] amounted to 25 µmol/kg; in experiment [4], 50 µmol/kg; in experiment [5], 38 µmol/kg; in experiment [8], 33 µmol/kg. This compound also showed an ED40 in [3] of 33 µM/kg.
For the compound `Clc1ccnc(CSc2ccc(Br)cc2)c1`, the ED40 entry in experiment [2] was “inactive”.
Compound `Cl.[O-][S+](Cc1ccccn1)c1ccc(Br)cc1` (stereo unspecified) showed an ED40 in experiment [3] of 216 µM/kg.
Take `Brc1ccc(SCc2ccncc2)cc1`: the inhibition in vivo at 350 µmol/kg in [6] was 26%.
In turn, `Cc1cccnc1CSc1ccc(Br)cc1` returned an inhibition in vivo at 350 µmol/kg in [6] of 25%.
Same read-out and setting: under `Brc1ccc(CSCc2ccccn2)cc1` stands 31%.
The compound `Clc1ccc(OCc2ccccn2)cc1` registered an inhibition in vivo at 350 µmol/kg in experiment [6] of 39%.
In experiment [6], `C[n+]1ccccc1CSc1ccc(Br)cc1` showed an inhibition in vivo at 350 µmol/kg of 22%.
`CN1CCCCC1CSc1ccc(Br)cc1.Cl` (stereo unspecified) displayed an ED40 in [3] of 159 µM/kg.
As for `Brc1ccc(SCc2cccnc2)cc1`, the inhibition in vivo at 350 µmol/kg in experiment [6] was 23%.
`COc1cccc(SCc2ccccn2)c1.Cl`: the ED40 in experiment [3] was 273 µM/kg.
With `Nc1ccc(SCc2ccccn2)cc1`, the inhibition in vivo at 350 µmol/kg in experiment [6] was 25%.
With `COc1ccc2c(c1)c(CC(=O)O)c(C)n2C(=O)c1ccc(Cl)cc1` [INDOMETHACIN], in [2], the ED40 result was “inactive”. For the same compound, the ED50 result in experiment [9], in [10] and in [11] was “inactive” each time. The ED50 in experiment [8] is 3 µmol/kg.
Turning to `Cc1ccc(O)c(CSc2ccc(Br)cc2)n1`, the ED40 entry in experiment [2] is “inactive”.
Consider `Clc1ccc(Cc2ccccn2)cc1`, for which, in [6], the inhibition in vivo at 350 µmol/kg came to 35%.
The compound `Cl.FC(F)(F)c1cccc(SCc2ccccn2)c1` had an ED40 in [3] of 307 µM/kg.
Regarding `Brc1ccc(SCc2ccccn2)cc1.Cl`, the ED50 in experiment [7] was found to be 215 µmol/kg; in [4], 73 µmol/kg; in experiment [5], 82 µmol/kg; in experiment [8], 142 µmol/kg. This compound had an ED40 in [3] of 151 µM/kg.
In experiment [3], `CC(Sc1ccc(Br)cc1)c1ccccn1.Cl` (stereo unspecified) gave an ED40 of 212 µM/kg.
For `Cc1ccc(SCc2ccccn2)cc1`, in [2], the ED40 result is “inactive”.
In turn, `Cl.Clc1ccc(SCc2ccccn2)cc1Cl` showed an ED40 in experiment [3] of 402 µM/kg.
Take `Cl.Clc1ccccc1SCc1ccccn1`: in [3], the ED40 was found to be 300 µM/kg.
